Experimental data as given in ChEMBL document CHEMBL1136016, “Synthesis, biological activity, and molecular modeling investigation of new pyrazolo[4,3-e]-1,2,4-triazolo[1,5-c]pyrimidine derivatives as human A(3) adenosine receptor antagonists” (J Med Chem, 2002).
One block for each compound: values may come before it.

How the values were obtained:
Adenosine receptor A2a [1] = target: T1, Adenosine receptor A2a (Homo sapiens, UniProt P29274); assay: Displacement of [3H]SCH-58261 from human Adenosine A2A receptor expressed in HEK293 cells; range 362-445; assay type: cell-based
Adenosine receptor A3 [2] = target: T2, Adenosine receptor A3 (Homo sapiens, UniProt P0DMS8); assay: Displacement of [3H]MRE3008-F20 from human Adenosine A3 receptor expressed in HEK cells; range 2.0-3.1; assay type: cell-based, HEK293
T2 sequence (P0DMS8 whole entry): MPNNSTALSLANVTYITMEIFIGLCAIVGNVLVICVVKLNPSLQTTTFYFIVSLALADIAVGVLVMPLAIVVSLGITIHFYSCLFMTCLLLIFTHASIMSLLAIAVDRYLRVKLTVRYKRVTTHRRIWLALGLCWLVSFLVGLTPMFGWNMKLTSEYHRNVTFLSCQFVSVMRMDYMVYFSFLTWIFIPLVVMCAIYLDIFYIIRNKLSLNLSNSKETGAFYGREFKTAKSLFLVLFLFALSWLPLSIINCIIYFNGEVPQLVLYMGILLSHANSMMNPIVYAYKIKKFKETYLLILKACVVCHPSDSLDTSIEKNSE

Adenosine receptor A2b [3] = target: T3, Adenosine receptor A2b (Homo sapiens, UniProt P29275); assay: Displacement of [3H]DPCPX from human Adenosine A2B receptor expressed in HEK293 cells; range 25-40; assay type: cell-based
T3 sequence (P29275 whole entry): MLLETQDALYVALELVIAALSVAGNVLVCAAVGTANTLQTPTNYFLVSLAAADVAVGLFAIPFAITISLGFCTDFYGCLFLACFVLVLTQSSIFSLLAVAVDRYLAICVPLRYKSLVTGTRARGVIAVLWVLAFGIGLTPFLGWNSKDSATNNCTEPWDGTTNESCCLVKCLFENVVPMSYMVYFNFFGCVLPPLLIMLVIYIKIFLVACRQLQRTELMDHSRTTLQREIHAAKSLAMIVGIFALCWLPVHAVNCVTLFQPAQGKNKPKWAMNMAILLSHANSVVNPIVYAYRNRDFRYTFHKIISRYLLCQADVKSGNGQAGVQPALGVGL
How it was run: (§1)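 HEK-293 membranes expressing the human receptor were incubated 60 min at 25 °C. Six to eight test concentrations were used. Nonspecific binding was set with NECA. n = 3-6.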

Adenosine receptor A1 [4] = target: T4, Adenosine receptor A1 (Homo sapiens, UniProt P30542); assay: Displacement of [3H]DPCPX from human Adenosine A1 receptor expressed in CHO cells; range 552-676; assay type: cell-based
T4 sequence (P30542 whole entry): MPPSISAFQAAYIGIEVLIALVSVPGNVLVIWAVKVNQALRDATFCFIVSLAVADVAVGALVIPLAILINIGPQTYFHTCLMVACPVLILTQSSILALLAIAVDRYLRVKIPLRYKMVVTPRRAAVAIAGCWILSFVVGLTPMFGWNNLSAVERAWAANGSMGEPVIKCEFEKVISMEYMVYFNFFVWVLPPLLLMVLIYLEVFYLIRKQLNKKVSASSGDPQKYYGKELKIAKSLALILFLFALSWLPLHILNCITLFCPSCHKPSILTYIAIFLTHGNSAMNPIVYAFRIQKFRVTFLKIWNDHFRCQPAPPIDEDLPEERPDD
How it was run: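 Competition binding on membranes of CHO cells stably expressing human A1 receptor, resuspended in 50 mM Tris HCl pH 7.4. Incubation 120 min at 25 °C with 1 nM [3H]DPCPX, 50 µg protein per assay and at least six to eight test concentrations. CHA defined nonspecific binding. Bound ligand separated on glass-fibre filters and counted; n = 3-6.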

[5] = target: Adenosine receptors; A1 & A3 (Homo sapiens) (UniProt P30542+P0DMS8); assay: Selectivity ratio (hA1/hA3); assay type: protein assay
[6] = target: Adenosine receptors; A2b & A3 (Homo sapiens) (UniProt P29275+P0DMS8); assay: Selectivity ratio (h2B/hA3); assay type: protein assay
Adenosine receptor A3 [7] = target: T2, Adenosine receptor A3; assay: biochemical
Adenosine receptor A1 [8] = target: T4, Adenosine receptor A1; assay: Displacement of [3H]DPCPX from human Adenosine A1 receptor expressed in CHO cells; range 253-401; assay type: cell-based
How it was run: (§2)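 Human recombinant A1 receptor in CHO cell membranes, resuspended in 50 mM Tris HCl pH 7.4. Displacement run 120 min at 25 °C with 1 nM [3H]DPCPX, 50 µg protein per assay, and at least six to eight test concentrations. Nonspecific binding defined with CHA. Bound and free separated on glass-fiber filters; filter radioactivity counted. n = 3-6.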

Adenosine receptor A2a [9] = target: T1, Adenosine receptor A2a; assay: Displacement of [3H]SCH-58261 from human Adenosine A2A receptor expressed in HEK293 cells; range 36-70; assay type: cell-based
Adenosine receptor A2b [10] = target: T3, Adenosine receptor A2b; assay: Displacement of [3H]-DPCPX from human Adenosine A2B receptor expressed in HEK293 cells; range 107-172; assay type: cell-based; how it was run: as §1
Adenosine receptor A1 [11] = target: T4, Adenosine receptor A1; assay: Displacement of [3H]DPCPX from human Adenosine A1 receptor expressed in CHO cells; range 324-475; assay type: cell-based
Adenosine receptor A3 [12] = target: T2, Adenosine receptor A3; assay: Displacement of [3H]MRE3008-F20 from human Adenosine A3 receptor expressed in HEK cells; range 3.05-3.78; assay type: cell-based, HEK293
Adenosine receptor A2b [13] = target: T3, Adenosine receptor A2b; assay: Displacement of [3H]-DPCPX from human Adenosine A2B receptor expressed in HEK293 cells; range 91-148; assay type: cell-based
How it was run: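 Competition binding on membranes of HEK-293 cells carrying recombinant human A2B receptor. Incubation 60 min at 25 °C in 50 mM Tris HCl pH 7.4 with 10 mM MgCl2, 1 mM EDTA, 0.1 mM benzamidine and 2 IU/mL adenosine deaminase. Radioligand 40 nM [3H]DPCPX, at least six to eight test concentrations. NECA defined nonspecific binding. Bound ligand separated on glass-fibre filters and counted; n = 3-6.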

Adenosine receptor A2a [14] = target: T1, Adenosine receptor A2a; assay: Displacement of [3H]SCH-58261 from human Adenosine A2A receptor expressed in HEK293 cells; range 114-179; assay type: cell-based
Adenosine receptor A3 [15] = target: T2, Adenosine receptor A3; assay: Inhibition of IB-MECA agonist-mediated cAMP production in CHO cell membranes expressing human Adenosine A3 receptor; range 15-44; assay type: functional, cell-based
How it was run: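 Human A3-CHO membranes (in 50 mM Tris HCl, 10 mM MgCl2, 1 mM EDTA, pH 7.4) were preincubated for 10 min at 37 °C with 5 µM GTP, 0.5 mM Ro 20-1724 and 2.0 IU/mL adenosine deaminase. IB-MECA (100 nM) or antagonist was then added with 1 mM ATP and forskolin for 10 min. The reaction was stopped by 2 min boiling. cAMP was measured by [3H]cAMP competitive protein binding using beef adrenal binding protein, 150 min at 4 °C.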

Adenosine receptor A1 [16] = target: T4, Adenosine receptor A1; assay: Displacement of [3H]DPCPX from human Adenosine A1 receptor expressed in CHO cells; assay type: cell-based; how it was run: as §2
Adenosine receptor A3 [17] = target: T2, Adenosine receptor A3; assay: biochemical; remark: listed apart in the source
Adenosine receptor A2b [18] = target: T3, Adenosine receptor A2b; assay: Displacement of [3H]DPCPX from human Adenosine A2B receptor expressed in HEK293 cells (95% confidence limits); assay type: cell-based; how it was run: as §1
Adenosine receptor A2a [19] = target: T1, Adenosine receptor A2a; assay: Displacement of [3H]SCH-58261 from human Adenosine A2A receptor expressed in CHO cells; assay type: cell-based
How it was run: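 Membranes from CHO cells expressing the human receptor (50 µg protein) with [3H]SCH58261 and six to eight competitor concentrations. Incubated 60 min at 25 °C. Nonspecific binding was set with NECA.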

Adenosine receptor A2b [20] = target: T3, Adenosine receptor A2b; assay: Displacement of [3H]DPCPX binding at human Adenosine A2B receptor expressed in HEK293 cells; assay type: cell-based
How it was run: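 Membranes from HEK-293 cells with human recombinant A2B receptor. Incubation 60 min at 25 °C in 50 mM Tris HCl, 10 mM MgCl2, 1 mM EDTA, 0.1 mM benzamidine, pH 7.4, with 2 IU/mL adenosine deaminase and 40 nM [3H]DPCPX. At least six to eight test concentrations. Nonspecific binding defined with NECA. n = 3-6.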

Adenosine receptor A3 [21] = target: T2, Adenosine receptor A3; assay: Displacement of […] from human Adenosine A3 receptor expressed in CHO cells; assay type: cell-based
How it was run: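 Membranes of CHO cells stably expressing human A3 receptor (50 µg protein/assay), incubated in duplicate with 1 nM [3H]MRE3008-F20 in 50 mM Tris HCl, 10 mM MgCl2 (pH 7.4) and six to eight ligand concentrations, 120 min at 4 °C. Nonspecific binding was set with 1 µM MRE3008-F20. Separation was by GF/B filtration and scintillation counting; n = 3-6.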

T1 sequence (P29274 whole entry): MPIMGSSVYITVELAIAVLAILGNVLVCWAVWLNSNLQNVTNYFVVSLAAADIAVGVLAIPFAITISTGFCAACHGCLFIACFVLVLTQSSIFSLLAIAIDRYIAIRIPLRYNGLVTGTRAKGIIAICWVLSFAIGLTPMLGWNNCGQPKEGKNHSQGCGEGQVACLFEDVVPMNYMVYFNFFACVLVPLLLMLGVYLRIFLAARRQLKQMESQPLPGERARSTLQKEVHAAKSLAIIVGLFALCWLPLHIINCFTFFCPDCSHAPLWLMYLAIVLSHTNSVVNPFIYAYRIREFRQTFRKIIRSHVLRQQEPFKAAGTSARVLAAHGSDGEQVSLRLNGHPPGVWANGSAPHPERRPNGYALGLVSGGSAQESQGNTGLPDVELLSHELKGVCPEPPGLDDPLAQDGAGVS

SMILES: CCCn1cc2c(nc(NC(=O)Nc3ccc(Cl)c(Cl)c3)n3nc(-c4ccco4)nc23)n1
Ki (Adenosine receptor A2a [1]): 401 nM
Ki (Adenosine receptor A3 [2]): 2.5 nM
Ki (Adenosine receptor A2b [3]): 31 nM
Ki (Adenosine receptor A1 [4]): 611 nM
Ratio [5]: 244
Ratio [6]: 12

SMILES: Cn1cc2c(nc(NC(=O)Nc3ccc(Cl)c(Cl)c3)n3nc(-c4ccco4)nc23)n1
Ratio [5]: 115
Ki (Adenosine receptor A1 [11]): 392 nM
Ki (Adenosine receptor A3 [12]): 3.4 nM
Ki (Adenosine receptor A2b [13]): 116 nM
Ki (Adenosine receptor A2a [14]): 143 nM
IC50 (Adenosine receptor A3 [15]): 26 nM
Ratio [6]: 34

SMILES: CCn1cc2c(nc(NC(=O)Nc3ccc(OC)cc3)n3nc(-c4ccco4)nc23)n1
Ratio [5]: 1710
Ratio [6]: 408

SMILES: O=C(Nc1cccc(Cl)c1)Nc1nc2ccc(Cl)cc2c2nc(-c3ccco3)nn12
Ratio [5]: 54
Ratio [6]: 157

SMILES: CCn1cc2c(nc(NC(=O)Cc3ccccc3)n3nc(-c4ccco4)nc23)n1
Ki (Adenosine receptor A1 [16]): 714 nM
Ratio [5]: 693
Ki (Adenosine receptor A3 [17]): 1.03 nM
Ki (Adenosine receptor A2b [18]): 161 nM
Ratio [6]: 156
Ki (Adenosine receptor A2a [19]): 335 nM

SMILES: Cn1cc2c(nc(NC(=O)Nc3cccc(Cl)c3)n3nc(-c4ccco4)nc23)n1
Ratio [5]: 875
Ratio [6]: 512

SMILES: COc1ccc(NC(=O)Nc2nc3ccc(Cl)cc3c3nc(-c4ccco4)nn23)cc1
Ratio [5]: 43
Ratio [6]: 158

Further lines, results first:

Ki (Adenosine receptor A3 [7]): 0.8 nM
Ki (Adenosine receptor A1 [8]): 318 nM
Ki (Adenosine receptor A2a [9]): 50 nM
Ratio [5]: 398
Ki (Adenosine receptor A2b [10]): 136 nM
Ratio [6]: 170
SMILES: CCCCn1cc2c(nc(NC(=O)Nc3ccc(F)cc3)n3nc(-c4ccco4)nc23)n1

Ratio [5]: 925
Ratio [6]: 946
SMILES: CCCCn1cc2c(nc(NC(=O)Nc3ccc(OC)cc3)n3nc(-c4ccco4)nc23)n1

Ki (Adenosine receptor A1 [16]): 584 nM
Ki (Adenosine receptor A2b [20]): 52 nM
Ratio [5]: 1060
Ki (Adenosine receptor A3 [21]): 0.55 nM
Ratio [6]: 96
Ki (Adenosine receptor A2a [19]): 503 nM
SMILES: CCCCn1cc2c(nc(NC(=O)Nc3ccc([N+](=O)[O-])cc3)n3nc(-c4ccco4)nc23)n1
